Experimental data taken from ChEMBL document CHEMBL3407367 (J Med Chem, 2015).
In brackets after ≈: the same amount, converted by molar mass. Activity calls are given as the source filed them. The rule behind the calls is not given here. Positions of bridges follow the written chain, without caps; N, C: chain ends. Non-standard residues stand in square brackets, D forms with d. Residues, ends and D or L forms follow the SMILES beside them. Trp(1-Me) = Cn1cc(C[C@H](N)C(=O)O)c2ccccc21; 1Nal = N[C@@H](Cc1cccc2ccccc12)C(=O)O

Tests used:
[1] = Solubility of the compound in PBS at pH 7.4 after 24 to 48 hrs by spectrophotometry; type: physicochemical
How it was run: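 About 1 mg peptide put in 200 μL PBS pH 7.4 (top reportable value 5 mg/mL). Vortexed 30 s, centrifuged 13000g for 5 min. Supernatant A280 read and converted to concentration by Beer–Lambert, with extinction coefficients from Trp/Tyr count. Samples held at 4 °C and re-read at 24 and 48 h. Mean and standard deviation of three readings per sample.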

RPE [2] = assay: Inhibition of complement activation in human fetal RPE cells assessed as reduction in C5b-9 formation at 1 uM by fluorescence assay in presence of complement-competant human serum; type: cell-based
How it was run: (§1)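 Human fetal RPE cells from two donor lines (081309, 072810) were grown on porous supports in Miller medium with 5% FCS. Peptide (1 µM; one experiment 1, 10, 50 µM) in serum-free medium with 10% human complement serum was premixed 30 min at RT, then incubated overnight at 37 °C. Samples were PFA-fixed and sections immunostained; the confocal C5b-9/ApoE area ratio is given as % of serum-only control; n = 10; Mann–Whitney U.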

RPE [3] = assay: Inhibition of complement activation in human fetal RPE cells assessed as reduction in C5b-9 formation at 50 uM by fluorescence assay in presence of complement-competant human serum; type: cell-based; how it was run: as §1
Complement C3 = Complement C3 (Homo sapiens, UniProt P01024); assay: Inhibition of C3 cleavage in human serum assessed as reduction in C5b-9 formation compound preincubated for 15 mins measured 1 hr post LPS stimulation by ELISA
Chain of Complement C3 (P01024 23-667 limits assumed): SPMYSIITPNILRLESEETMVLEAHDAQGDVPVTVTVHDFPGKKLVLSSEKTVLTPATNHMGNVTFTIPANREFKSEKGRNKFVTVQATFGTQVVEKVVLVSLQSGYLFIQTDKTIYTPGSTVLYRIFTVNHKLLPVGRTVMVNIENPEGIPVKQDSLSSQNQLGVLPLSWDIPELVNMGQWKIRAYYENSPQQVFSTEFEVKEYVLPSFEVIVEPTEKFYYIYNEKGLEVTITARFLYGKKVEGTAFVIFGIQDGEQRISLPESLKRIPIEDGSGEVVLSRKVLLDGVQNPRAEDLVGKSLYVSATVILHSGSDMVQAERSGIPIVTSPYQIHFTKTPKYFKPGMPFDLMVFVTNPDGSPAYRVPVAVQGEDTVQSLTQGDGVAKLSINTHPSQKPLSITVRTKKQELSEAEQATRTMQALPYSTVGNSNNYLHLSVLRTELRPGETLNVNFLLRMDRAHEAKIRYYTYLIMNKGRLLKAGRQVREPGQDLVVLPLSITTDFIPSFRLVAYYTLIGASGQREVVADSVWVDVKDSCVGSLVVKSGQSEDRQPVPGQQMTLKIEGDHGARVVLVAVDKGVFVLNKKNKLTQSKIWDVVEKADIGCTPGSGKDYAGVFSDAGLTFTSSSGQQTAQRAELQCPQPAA
Chain of Complement C3 (P01024 672-1663 limits assumed): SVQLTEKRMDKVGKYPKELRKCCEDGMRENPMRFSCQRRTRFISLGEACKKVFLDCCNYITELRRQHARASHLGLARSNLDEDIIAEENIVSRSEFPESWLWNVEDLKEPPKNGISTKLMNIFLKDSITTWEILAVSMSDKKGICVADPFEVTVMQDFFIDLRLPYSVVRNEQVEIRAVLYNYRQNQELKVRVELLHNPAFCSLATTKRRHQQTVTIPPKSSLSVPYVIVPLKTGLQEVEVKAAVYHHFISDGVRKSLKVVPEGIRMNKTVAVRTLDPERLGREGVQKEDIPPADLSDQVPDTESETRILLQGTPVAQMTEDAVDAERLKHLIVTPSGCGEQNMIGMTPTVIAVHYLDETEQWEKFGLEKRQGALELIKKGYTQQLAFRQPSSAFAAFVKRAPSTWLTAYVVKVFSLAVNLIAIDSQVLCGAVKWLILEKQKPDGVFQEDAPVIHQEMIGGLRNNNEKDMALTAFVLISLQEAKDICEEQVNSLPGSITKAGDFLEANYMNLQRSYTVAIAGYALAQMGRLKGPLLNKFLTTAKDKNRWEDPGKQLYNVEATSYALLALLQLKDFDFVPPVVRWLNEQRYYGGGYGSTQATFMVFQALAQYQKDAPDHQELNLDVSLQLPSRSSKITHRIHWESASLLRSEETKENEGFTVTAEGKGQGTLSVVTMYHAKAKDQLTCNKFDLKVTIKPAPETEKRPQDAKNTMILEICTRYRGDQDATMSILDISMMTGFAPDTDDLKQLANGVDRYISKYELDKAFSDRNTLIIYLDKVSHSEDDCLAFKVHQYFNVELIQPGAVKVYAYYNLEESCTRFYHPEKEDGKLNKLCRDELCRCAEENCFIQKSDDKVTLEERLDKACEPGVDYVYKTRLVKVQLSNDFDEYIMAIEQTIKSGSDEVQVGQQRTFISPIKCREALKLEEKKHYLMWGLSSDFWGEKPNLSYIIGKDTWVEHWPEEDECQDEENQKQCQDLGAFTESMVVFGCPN

## CC[C@H](C)[C@H](N)C(=O)N[C@H]1CSSC[C@@H](C(=O)N[C@H](C(N)=O)[C@@H](C)O)NC(=O)[C@H](CCCN=C(N)N)NC(=O)[C@H](Cc2cnc[nH]2)NC(=O)[C@H](Cc2cnc[nH]2)NC(=O)CNC(=O)[C@H](Cc2c[nH]c3ccccc23)NC(=O)[C@H](CC(=O)O)NC(=O)[C@H](CCC(N)=O)NC(=O)[C@H](C(C)C)NC(=O)[C@H](C(C)C)NC1=O [COMPSTATIN]
[1]
  solubility: 4500 µg/mL (≈ 2900 µM)

## CC[C@H](C)[C@H](NC(C)=O)C(=O)N[C@H]1CSSC[C@@H](C(=O)N[C@H](C(N)=O)[C@@H](C)O)NC(=O)[C@H](CCCNC(=N)N)NC(=O)[C@H](Cc2cnc[nH]2)NC(=O)[C@H](Cc2cccc3ccccc23)NC(=O)CNC(=O)[C@H](Cc2c[nH]c3ccccc23)NC(=O)[C@H](CC(=O)O)NC(=O)[C@H](CCC(N)=O)NC(=O)[C@H](Cc2c[nH]c3ccccc23)NC(=O)[C@H](C(C)C)NC1=O (Ac-ICVWQDWG[1Nal]HRCT-NH2; disulfide 2-12)
[1]
  solubility: 100 µg/mL (≈ 57.5 µM)

## CC[C@H](C)[C@H](NC(=O)[C@H](CO)NC(=O)[C@H](CCCNC(=N)N)NC(C)=O)C(=O)N[C@H]1CSSC[C@@H](C(=O)N[C@H](C(N)=O)[C@@H](C)O)NC(=O)[C@H](CCCNC(=N)N)NC(=O)[C@H](Cc2cnc[nH]2)NC(=O)[C@H](C)NC(=O)CNC(=O)[C@H](Cc2c[nH]c3ccccc23)NC(=O)[C@H](CC(=O)O)NC(=O)[C@H](CCC(N)=O)NC(=O)[C@H](Cc2cccc3ccccc23)NC(=O)[C@H](C(C)C)NC1=O (Ac-RSICV[1Nal]QDWGAHRCT-NH2; disulfide 4-14)
RPE [2]
  inhibition: Active

## CC[C@H](C)[C@H](NC(C)=O)C(=O)N[C@H]1CSSC[C@@H](C(=O)N[C@H](C(N)=O)[C@@H](C)O)NC(=O)[C@H](CCCNC(=N)N)NC(=O)[C@H](Cc2cnc[nH]2)NC(=O)[C@H](C)NC(=O)CNC(=O)[C@H](Cc2c[nH]c3ccccc23)NC(=O)[C@H](CC(=O)O)NC(=O)[C@H](CCC(N)=O)NC(=O)[C@H](Cc2cn(C)c3ccccc23)NC(=O)[C@H](C(C)C)NC1=O
[1]
  solubility: 1900 µg/mL (≈ 1170 µM)

## CC[C@H](C)[C@H](NC(C)=O)C(=O)N[C@H]1CSSC[C@@H](C(=O)N[C@H](C(N)=O)[C@@H](C)O)NC(=O)[C@H](CCCNC(=N)N)NC(=O)[C@H](Cc2cnc[nH]2)NC(=O)[C@H](C)NC(=O)CNC(=O)[C@H](Cc2c[nH]c3ccccc23)NC(=O)[C@H](CC(=O)O)NC(=O)[C@H](CCC(N)=O)NC(=O)[C@H](Cc2c[nH]c3ccccc23)NC(=O)[C@H](C(C)C)NC1=O
[1]
  solubility: 3200 µg/mL (≈ 1980 µM)
RPE [2]
  inhibition: Active

## CC[C@H](C)[C@H](N)C(=O)N[C@H]1CSSC[C@@H](C(=O)N[C@H](C(N)=O)[C@@H](C)O)NC(=O)[C@H](CCCNC(=N)N)NC(=O)[C@H](Cc2cnc[nH]2)NC(=O)[C@H](Cc2cnc[nH]2)NC(=O)CNC(=O)[C@H](Cc2c[nH]c3ccccc23)NC(=O)[C@H](CC(=O)O)NC(=O)[C@H](CCC(N)=O)NC(=O)[C@H](C(C)C)NC(=O)[C@H](C(C)C)NC1=O
RPE [3]
  inhibition: Active

## CC[C@H](C)[C@H](NC(C)=O)C(=O)N[C@H]1CSSC[C@@H](C(=O)N[C@H](C(N)=O)[C@@H](C)O)NC(=O)[C@H](CCCNC(=N)N)NC(=O)[C@H](Cc2cnc[nH]2)NC(=O)[C@H](Cc2cccc3ccccc23)NC(=O)CNC(=O)[C@H](Cc2c[nH]c3ccccc23)NC(=O)[C@H](CC(=O)O)NC(=O)[C@H](CCC(N)=O)NC(=O)[C@H](Cc2cn(C)c3ccccc23)NC(=O)[C@H](C(C)C)NC1=O (Ac-ICV[Trp(1-Me)]QDWG[1Nal]HRCT-NH2; disulfide 2-12)
[1]
  solubility: 100 µg/mL (≈ 57 µM)
Complement C3
  IC50: 4 µM

## CC[C@H](C)[C@H](NC(C)=O)C(=O)N[C@H]1CSSC[C@@H](C(=O)N[C@H](C(N)=O)[C@@H](C)O)NC(=O)[C@H](CCCNC(=N)N)NC(=O)[C@H](Cc2cnc[nH]2)NC(=O)[C@](C)(CC)NC(=O)CNC(=O)[C@H](Cc2c[nH]c3ccccc23)NC(=O)[C@H](CC(=O)O)NC(=O)[C@H](CCC(N)=O)NC(=O)[C@H](Cc2c[nH]c3ccccc23)NC(=O)[C@H](C(C)C)NC1=O
RPE [2]
  inhibition: Active

## CC(=O)N[C@@H](CC(N)=O)C(=O)N[C@@H](CCCNC(=N)N)C(=O)N[C@@H](CC(C)C)C(=O)N[C@H]1CSSC[C@@H](C(=O)N[C@H](C(N)=O)[C@@H](C)O)NC(=O)[C@H](CCCNC(=N)N)NC(=O)[C@H](Cc2cnc[nH]2)NC(=O)[C@H](C)NC(=O)CNC(=O)[C@H](Cc2c[nH]c3ccccc23)NC(=O)[C@H](CC(=O)O)NC(=O)[C@H](CCC(N)=O)NC(=O)[C@H](Cc2c[nH]c3ccccc23)NC(=O)[C@H](C(C)C)NC1=O (Ac-NRLCVWQDWGAHRCT-NH2; disulfide 4-14)
RPE [2]
  inhibition: Active

## CC(=O)N[C@@H](CC(N)=O)C(=O)N[C@@H](CCCNC(=N)N)C(=O)N[C@@H](CC(C)C)C(=O)N[C@H]1CSSC[C@@H](C(=O)N[C@H](C(N)=O)[C@@H](C)O)NC(=O)[C@H](CCCNC(=N)N)NC(=O)[C@H](Cc2cnc[nH]2)NC(=O)[C@H](Cc2cccc3ccccc23)NC(=O)CNC(=O)[C@H](Cc2c[nH]c3ccccc23)NC(=O)[C@H](CC(=O)O)NC(=O)[C@H](CCC(N)=O)NC(=O)[C@H](Cc2c[nH]c3ccccc23)NC(=O)[C@H](C(C)C)NC1=O (Ac-NRLCVWQDWG[1Nal]HRCT-NH2; disulfide 4-14)
RPE [2]
  inhibition: Active

## CC[C@H](C)[C@H](NC(=O)[C@H](CO)NC(=O)[C@H](CCCNC(=N)N)NC(C)=O)C(=O)N[C@H]1CSSC[C@@H](C(=O)N[C@H](C(N)=O)[C@@H](C)O)NC(=O)[C@H](CCCNC(=N)N)NC(=O)[C@H](Cc2cnc[nH]2)NC(=O)[C@H](C)NC(=O)CNC(=O)[C@H](Cc2c[nH]c3ccccc23)NC(=O)[C@H](CC(=O)O)NC(=O)[C@H](CCC(N)=O)NC(=O)[C@H](Cc2ccc(O)cc2)NC(=O)[C@H](C(C)C)NC1=O
[1]
  solubility: 5000 µg/mL (≈ 2730 µM)
RPE [2]
  inhibition: Active
